# From paper PMC8995271 (Targeted Oncology, 2022)
# “Also recorded” adds a separate entry of the source. Where two headings read alike, the source gives them in different places.
# How the values were obtained:
# HER2 = conditions: read-out: half maximal inhibitory concentration for inhibiting the phosphorylation of HER2; ref [17], [23]–[26]; cited from earlier work
# [1] = cited from earlier work
# HER1 = conditions: read-out: half maximal inhibitory concentration for inhibiting the phosphorylation of HER1; ref [17], [23]–[26]; cited from earlier work
# HER4 = conditions: read-out: half maximal inhibitory concentration for inhibiting the phosphorylation of HER4; ref [17], [23]–[26]; cited from earlier work
# [2] = Paclitaxel pharmacokinetics in patients, cycle 1 day 1 and day 8; type: in vivo, human; conditions: for AUC(0-t): human, plasma, mean AUC0–24h of paclitaxel, cycle 1 day 1
# [3] = Phase Ib dose-limiting toxicities and MTD determination; type: in vivo, human
# [4] = Treatment-related adverse events; type: in vivo, human
# [5] = test system: advanced or metastatic solid tumors; assay: Tumor response; type: in vivo, human
# [6] = Varlitinib plasma pharmacokinetics in patients, cycle 1; type: in vivo; conditions: human, oral, mean AUC0–24h, cohorts pooled
# Outline: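 Blood samples taken in cycle 1 from patients on intermittent (4 days on/3 off) oral twice-daily varlitinib with weekly chemotherapy ± trastuzumab. Sampling was on cycle 1 day 5 at 0, 0.5, 1, 2, 5, 7 and 24 h after the varlitinib dose.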
# [7] = cited from earlier work; remark: listed apart in the source
# [8] = cohort A2: varlitinib 400 mg BD continuous + carboplatin + paclitaxel
# [9] = cohort B (varlitinib + paclitaxel), n = 1
smiles,measurement,setting,value
CS(=O)(=O)CCNCc1ccc(-c2ccc3ncnc(Nc4ccc(OCc5cccc(F)c5)c(Cl)c4)c3c2)o1 [lapatinib],IC50,HER2,[…]
same,grade 3 and 4 diarrhea rate,[1]; combination of lapatinib and capecitabine,12%
same,grade 3 and 4 diarrhea rate,[1]; combination of lapatinib and letrozole,8%
"CCOc1cc2ncc(C#N)c(Nc3ccc(OCc4ccccn4)c(Cl)c3)c2cc1NC(=O)/C=C/CN(C)C [neratinib, reference compound]",IC50,HER1,12 nM
same,IC50,HER2,39 nM
same,IC50,HER4,19 nM
"CC(=O)O[C@H]1C(=O)[C@@]2(C)[C@H]([C@H](OC(=O)c3ccccc3)[C@]3(O)C[C@H](OC(=O)[C@H](O)[C@@H](NC(=O)c4ccccc4)c4ccccc4)C(C)=C1C3(C)C)[C@]1(OC(C)=O)CO[C@@H]1C[C@@H]2O [paclitaxel, reference compound]",AUC(0-t),"[2]; varlitinib 300-mg intermittent dosing cohorts (A4, B1, C1)",5010 ± 1860 ng·h/mL
same,AUC(0-t),"[2]; varlitinib 400-mg intermittent dosing cohorts (A3, B2)",6130 ± 2050 ng·h/mL
C[C@@H]1COC(Nc2ccc3ncnc(Nc4ccc(OCc5nccs5)c(Cl)c4)c3c2)=N1 [varlitinib],DLT in cycle 1 (type = number of patients),[3]; [8],Febrile neutropenia = 3
same,Number with DLTs,[3]; [8],3/5
same,Number with DLTs,[3]; cohort A3: varlitinib 400 mg BD intermittent + carboplatin + paclitaxel,2/4
same,Number with DLTs,[3]; cohort A4: varlitinib 300 mg BD intermittent + carboplatin + paclitaxel,2/6
same,"DLT G3/4 neutropenia, patients","[3]; cohort A (varlitinib + carboplatin + paclitaxel), n = 6 of 18",33.3%
same,Number with DLTs,[3]; cohort B1: varlitinib 300 mg BD intermittent + weekly paclitaxel,0/6
same,DLT in cycle 1 (type = number of patients),[3]; cohort B2: varlitinib 400 mg BD intermittent + paclitaxel,Febrile neutropenia = 1; also recorded: G3 transaminitis =1
same,Number with DLTs,[3]; cohort B2: varlitinib 400 mg BD intermittent + weekly paclitaxel,2/4
same,DLT in cycle 1 (type = number of patients),[3]; cohort B3: varlitinib 300 mg BD continuous + paclitaxel,G3 diarrhea = 1
same,Number with DLTs,[3]; cohort B3: varlitinib 300 mg BD continuous + weekly paclitaxel,4/6
same,"DLT G3 diarrhea, patients",[3]; [9],6.25%
same,"DLT G3 transaminitis, patients",[3]; [9],6.25%
same,"DLT G3/4 neutropenia, patients","[3]; cohort B (varlitinib + paclitaxel), n = 3 of 16",18.8%
same,recommended phase II dose of varlitinib for the triplet combination,"[3]; intermittently, with weekly paclitaxel and 3-weekly subcutaneous trastuzumab 600 mg",300 mg
same,all grade pneumonitis rate,[4],5.4%
same,patients with reduction in left ventricular ejection fraction or cardiomyopathy,[4]; all cohorts,None
same,treatment-related mortality,[4]; all cohorts,no treatment-related mortality
same,any grade AE diarrhea,"[4]; overall, all cohorts (n = 37)",70.2%
same,any grade AE fatigue,"[4]; overall, all cohorts (n = 37)",67.5%
same,any grade AE neutropenia,"[4]; overall, all cohorts (n = 37)",45.9%
same,grade 3 and above AE hyponatremia,"[4]; overall, all cohorts (n = 37)",16.2%
same,grade 3 and above AE hypophosphatemia,"[4]; overall, all cohorts (n = 37)",13.5%
same,grade 3 and above AE neutropenia,"[4]; overall, all cohorts (n = 37)",40.5%
same,median duration on study treatment,"[5]; all patients, range 0.1–17.1 months",3.0 months
same,median PFS,"[5]; all patients, range 0.3–17.1 months",3.7 months
same,overall response rate,"[5]; entire cohort, 11/37",29.7%
same,partial response rate,"[5]; excluding the two subjects with non-metastatic breast cancer, 10/30",33.3%
same,stable disease,"[5]; excluding the two subjects with non-metastatic breast cancer, 13/30",43.3%
same,stable disease as best response,"[5]; patients evaluable for response, 13/31",41.9%
same,median duration on study treatment,"[5]; patients who achieved a partial response, range 2.2–17.1 months",5.0 months
same,objective responses,"[5]; varlitinib 300 mg continuous, 1/5 evaluable",20%
same,objective responses,"[5]; varlitinib 300 mg intermittent, 4/14 evaluable",28.6%
same,objective responses,"[5]; varlitinib 400 mg continuous, 2/5 evaluable",40%
same,objective responses,"[5]; varlitinib 400 mg intermittent, 3/6 evaluable",50%
same,objective responses,"[5]; varlitinib 500 mg continuous, 1/1 evaluable",100%
same,AUC(0-t),[6]; 300-mg intermittent dosing,44000 ng·h/mL
same,AUC(0-t),[6]; 400-mg intermittent dosing,75600 ng·h/mL
same,"effect of varlitinib on the pharmacokinetics (Cmax, AUC) of paclitaxel",[2]; paclitaxel 80 mg/m^2 weekly,Varlitinib was well tolerated and did not significantly affect the pharmacokinetics of paclitaxel
same,IC50,HER1,7 nM
same,IC50,HER2,2 nM
same,IC50,HER4,4 nM
same,maximum tolerated dose (MTD),"[7]; monotherapy (ARRAY 543-103), continuous dose twice a day",500 mg
same,median half-life,[7]; reported in other studies,5 to 7 h
same,"febrile neutropenia, patients","[7]; varlitinib in combination with 3-weekly docetaxel, phase I study",7%
